Assay results from ChEMBL document CHEMBL1129929, “Analogues of methotrexate in rheumatoid arthritis. 1. Effects of 10-deazaaminopterin analogues on type II collagen-induced arthritis in mice” (J Med Chem, 1997).

Legend:
[1] = test system: Mus musculus; experiment: Tested for antiinflammatory activity on mouse type II collagen arthritis as Paw swelling* of all animals in each group on day 23 at intraperitoneal dose of 8 mg/kg; assay type: functional
Procedure, shortened: (§1)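 DBA/1 mice immunized with bovine type II collagen (Courtenay method, modified), antigen booster at day 21. Compounds given ip from 2 days before the first collagen challenge, then every 2 days. Hind paw dimensions (mm) measured for both limbs of all animals, expressed as mean ± SD. Eight mice per dose; untreated controls pooled from four experiments (48 animals).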

[2] = test system: Mus musculus; experiment: Tested for antiinflammatory activity on mouse type II collagen arthritis as Paw swelling* of all animals in each group on day 37 at intraperitoneal dose of 8 mg/kg; assay type: functional; procedure, shortened: as §1
[3] = test system: Mus musculus; experiment: Tested for antiinflammatory activity on mouse type II collagen arthritis as Paw swelling* of all animals in each group on day 30 at intraperitoneal dose of 2 mg/kg; assay type: functional; procedure, shortened: as §1
[4] = test system: Mus musculus; experiment: Incidence of disease(mouse type II collagen arthritis) was scored as the percentage of animals within each experimental group that exhibited joint or limb inflammation on day 30 at intraperitoneal of dose 8 mg/kg; assay type: functional
Procedure, shortened: (§2)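 DBA/1 mice were immunized with bovine type II collagen (modified Courtenay method), with a collagen booster on day 21. Compounds were given ip starting 2 days before the first collagen challenge and every 2 days thereafter. Incidence was the percentage of animals per group with joint or limb inflammation, scored on days 23, 30, 37 and 44.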

[5] = test system: Mus musculus; experiment: Incidence of disease(mouse type II collagen arthritis) was scored as the percentage of animals within each experimental group that exhibited joint or limb inflammation on day 44 at intraperitoneal of dose 2 mg/kg; assay type: functional; procedure, shortened: as §2
[6] = Concentration required to inhibit the growth of chang liver cells; assay type: functional; conditions: Homo sapiens
[7] = test system: Mus musculus; experiment: Incidence of disease(mouse type II collagen arthritis) was scored as the percentage of animals within each experimental group that exhibited joint or limb inflammation on day 37 at intraperitoneal of dose 2 mg/kg; assay type: functional; procedure, shortened: as §2
[8] = test system: L1210; experiment: Concentration required to inhibit the growth of L1210 cells; assay type: functional, cell-based; conditions: Mus musculus
[9] = test system: Mus musculus; experiment: Incidence of disease(mouse type II collagen arthritis) was scored as the percentage of animals within each experimental group that exhibited joint or limb inflammation on day 23 at intraperitoneal dose of 8 mg/kg; assay type: functional; procedure, shortened: as §2
[10] = test system: Mus musculus; experiment: Tested for antiinflammatory activity on mouse type II collagen arthritis as Paw swelling* of all animals in each group on day 23 at intraperitoneal dose of 2 mg/kg; assay type: functional; procedure, shortened: as §1
[11] = test system: Mus musculus; experiment: Tested for antiinflammatory activity on mouse type II collagen arthritis as Paw swelling* of all animals in each group on day 37 at intraperitoneal dose of 2 mg/kg; assay type: functional; procedure, shortened: as §1
[12] = test system: Mus musculus; experiment: Incidence of disease(mouse type II collagen arthritis) was scored as the percentage of animals within each experimental group that exhibited joint or limb inflammation on day 23 at intraperitoneal dose of 2 mg/kg; assay type: functional; procedure, shortened: as §2
[13] = test system: Mus musculus; experiment: Tested for antiinflammatory activity on mouse type II collagen arthritis as Paw swelling* of all animals in each group on day 30 at intraperitoneal dose of 8 mg/kg; assay type: functional; procedure, shortened: as §1
[14] = test system: Mus musculus; experiment: Tested for antiinflammatory activity on mouse type II collagen arthritis as Paw swelling* of all animals in each group on day 44 at intraperitoneal dose of 4 mg/kg; assay type: functional; procedure, shortened: as §1
[15] = test system: Mus musculus; experiment: Incidence of disease(mouse type II collagen arthritis) was scored as the percentage of animals within each experimental group that exhibited joint or limb inflammation on day 37 at intraperitoneal of dose 4 mg/kg; assay type: functional; procedure, shortened: as §2
[16] = test system: Mus musculus; experiment: Tested for antiinflammatory activity on mouse type II collagen arthritis as Paw swelling* of all animals in each group on day 44 at intraperitoneal dose of 8 mg/kg; assay type: functional; procedure, shortened: as §1
[17] = test system: Mus musculus; experiment: Incidence of disease(mouse type II collagen arthritis) was scored as the percentage of animals within each experimental group that exhibited joint or limb inflammation on day 23 at intraperitoneal dose of 4 mg/kg; assay type: functional; procedure, shortened: as §2
[18] = test system: Mus musculus; experiment: Incidence of disease(mouse type II collagen arthritis) was scored as the percentage of animals within each experimental group that exhibited joint or limb inflammation on day 30 at intraperitoneal of dose 4 mg/kg; assay type: functional; procedure, shortened: as §2
[19] = test system: Mus musculus; experiment: Tested for antiinflammatory activity on mouse type II collagen arthritis as Paw swelling* of all animals in each group on day 37 at intraperitoneal dose of 4 mg/kg; assay type: functional; procedure, shortened: as §1
[20] = test system: Mus musculus; experiment: Incidence of disease(mouse type II collagen arthritis) was scored as the percentage of animals within each experimental group that exhibited joint or limb inflammation on day 37 at intraperitoneal of dose 8 mg/kg; assay type: functional; procedure, shortened: as §2
[21] = test system: Mus musculus; experiment: Incidence of disease(mouse type II collagen arthritis) was scored as the percentage of animals within each experimental group that exhibited joint or limb inflammation on day 30 at intraperitoneal of dose 2 mg/kg; assay type: functional; procedure, shortened: as §2
[22] = test system: Mus musculus; experiment: Tested for antiinflammatory activity on mouse type II collagen arthritis as Paw swelling* of all animals in each group on day 30 at intraperitoneal dose of 4 mg/kg; assay type: functional; procedure, shortened: as §1
[23] = test system: Mus musculus; experiment: Tested for antiinflammatory activity on mouse type II collagen arthritis as Paw swelling* of all animals in each group on day 44 at intraperitoneal dose of 2 mg/kg; assay type: functional; procedure, shortened: as §1
[24] = test system: Mus musculus; experiment: Tested for antiinflammatory activity on mouse type II collagen arthritis as Paw swelling* of all animals in each group on day 23 at intraperitoneal dose of 4 mg/kg; assay type: functional; procedure, shortened: as §1
[25] = test system: Mus musculus; experiment: Incidence of disease(mouse type II collagen arthritis) was scored as the percentage of animals within each experimental group that exhibited joint or limb inflammation on day 44 at intraperitoneal of dose 8 mg/kg; assay type: functional; procedure, shortened: as §2
[26] = test system: Mus musculus; experiment: Incidence of disease(mouse type II collagen arthritis) was scored as the percentage of animals within each experimental group that exhibited joint or limb inflammation on day 44 at intraperitoneal of dose 4 mg/kg; assay type: functional; procedure, shortened: as §2

**Q.** For `Nc1nc(N)c2nc(CCc3ccc(C(=O)NC(CCC(=O)O)C(=O)O)cn3)cnc2n1` (stereo unspecified), which Paw swelling [1] is on record?
**A.** 2.08 mm

**Q.** And the Paw swelling [2]?
**A.** 2.2 mm

**Q.** What about the Paw swelling [3] of the same compound?
**A.** 2.35 mm

**Q.** And the Animals [4]?
**A.** 38%

**Q.** What about the Animals [5] of the same compound?
**A.** 88%

**Q.** And the IC50 [6]?
**A.** 36 nM

**Q.** And the Animals [7]?
**A.** 63%

**Q.** What about the IC50 [8] of the same compound?
**A.** 88 nM

**Q.** What about the Animals [9] of the same compound?
**A.** 0%

**Q.** And the Paw swelling [10]?
**A.** 2.13 mm

**Q.** What about the Paw swelling [11] of the same compound?
**A.** 2.67 mm

**Q.** And the Animals [12]?
**A.** 0%

**Q.** What about the Paw swelling [13] of the same compound?
**A.** 2.22 mm

**Q.** And the Paw swelling [14]?
**A.** 2.68 mm

**Q.** What about the Animals [15] of the same compound?
**A.** 71%

**Q.** And the Paw swelling [16]?
**A.** 2.33 mm

**Q.** What about the Animals [17] of the same compound?
**A.** 0%

**Q.** And the Animals [18]?
**A.** 57%

**Q.** And the Paw swelling [19]?
**A.** 2.57 mm

**Q.** What about the Animals [20] of the same compound?
**A.** 25%

**Q.** What about the Animals [21] of the same compound?
**A.** 50%

**Q.** And the Paw swelling [22]?
**A.** 2.24 mm

**Q.** And the Paw swelling [23]?
**A.** 2.88 mm

**Q.** What about the Paw swelling [24] of the same compound?
**A.** 2.08 mm

**Q.** What about the Animals [25] of the same compound?
**A.** 50%

**Q.** And the Animals [26]?
**A.** 100%
